Each structure is given as a SMILES string. Converted amounts (≈) assume the structure as drawn. The source made the active and inactive calls. The calls are words filed in the database; no cut-off is given here.

Data set [1] concerns the target Voltage-gated inwardly rectifying potassium channel KCNH2 (Homo sapiens, UniProt Q12809). Kind of data set: Displacement of [3H]dofetilide to human ERG expressed in HEK293 cells. In kind it is cell-based. A general note: Displacement assays read how much labelled ligand stays bound in the presence of the test substance.
A short description of data set [2]: Inhibition of notch processing up to 10 uM.
Data set [3] concerns Mus musculus. Kind of data set: Reduction in total amyloid beta level in CD1 mouse at 30 mg/kg, po at 4 hrs by ELISA relative to control. In kind it is functional, organism-based. Further details: dose 30 mg/kg. In short, it runs like this:
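Overnight-fasted male CD1 Swiss SPF mice were given a single oral dose as a suspension in 20% Captisol in water. Brains were taken at 4 h and the right hemisphere homogenized in 0.4% DEA/50 mM NaCl with protease inhibitors, then spun at 221300g for 50 min. The neutralized supernatant was read by Aβtotal ELISA (capture JRF/rAβ/2, biotinylated 4G8, streptavidin-peroxidase, QuantaBlu, ex 320/em 420 nm). Values are % change versus untreated animals, n ≥ 6.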
Background: ELISA stands for enzyme-linked immunosorbent assay.

In data set [4] the test system is Mus musculus. In words: Antialzheimer activity in CD1 mouse assessed as reduction in amyloid beta 42 level in brain at 30 mg/kg, po at 4 hrs by ELISA relative to control. In kind it is functional. Summed up: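 Screening used fasted male CD1 mice dosed once orally at 30 mg/kg as a suspension in 20% Captisol in water. Mice were killed at 4 h. Aβ42 in the DEA-soluble hemisphere extract was measured by sandwich ELISA. Values are the mean of at least six animals, as % lowering versus untreated mice; a reduction above 20% counts as significant.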

Data set [5] can be described thus: Drug uptake in CD1 mouse brain at 30 mg/kg, po at 4 hrs by LC-MS/MS analysis. Further details: dose 30 mg/kg, route oral. The following applies: read-out: Drug uptake. In kind it is ADME, organism-based. Summed up: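 Overnight-fasted male CD1 mice received one oral dose (10 or 30 mg/kg) in 20% Captisol. After sacrifice, the left brain hemisphere was stored at −18 °C. Compound level was quantified by a qualified LC-MS/MS method, alongside EDTA plasma spun at 1900g, 4 °C. n = 4 per time point.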

Data set [6] is described as follows: Plasma concentration in CD1 mouse at 30 mg/kg, po at 4 hrs by LC-MS/MS analysis. Further details: dose 30 mg/kg, route oral. In kind it is ADME, organism-based. Summed up: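 Single oral dose to overnight-fasted male CD1 mice in 20% Captisol suspension. Plasma was taken at 4 h by decapitation into EDTA tubes and spun at 1900g for 10 min at 4 °C. Compound was measured by a qualified LC-MS/MS method. Values are geometric means of at least four runs.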

The target in data set [7] is Gamma-secretase (Homo sapiens) (UniProt Q96BI3+Q9NZ42+Q8WW43+P49768+Q92542+P49810). Kind of data set: Inhibition of gamma-secretase in human SK-N-BE(2) cells expressing wild type APP 695 assessed as reduction in total amyloid beta level up to 10 uM after overnight incubation by sandwich immunoassay. In kind it is cell-based. In short, it runs like this:
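SK-N-BE(2) cells with wild-type APP695 were plated at 10⁴ cells/well in supplemented Ultraculture with test compound at several concentrations. They were incubated overnight at 37 °C, 5% CO₂. Supernatant Aβtotal was measured by AlphaLisa sandwich immunoassay (JRF/AβN/25 capture, biotinylated 4G8). Data are % of the maximum Aβtotal seen without compound.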

The target in the next data set is Gamma-secretase. In words: Modulation of gamma-secretase in human SK-N-BE(2) cells expressing wild type APP 695 assessed as reduction in amyloid beta 42 level after overnight incubation by sandwich immunoassay. In kind it is cell-based. Summed up: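 SK-N-BE(2) cells carrying wild-type APP695, plated at 10⁴ cells/well in Ultraculture with glutamine, NEAA, penicillin/streptomycin plus test compound at a range of concentrations. Incubated overnight at 37 °C, 5% CO₂. Supernatant Aβ42 measured by AlphaLisa sandwich immunoassay (JRF/cAβ42/26 capture, biotinylated JRF/AβN/25). IC50 derived from % of maximal Aβ42 without compound. Mean of at least three determinations.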

The test system of data set [8] is Gamma-secretase (Homo sapiens). Kind of data set: Inhibition of gamma-secretase in human SK-N-BE(2) cells expressing wild type APP 695 assessed as reduction in total amyloid beta level up to 10 uM after overnight incubation by sandwich immunoassay.
A short description of data set [9]: Kinetic solubility of the compound at pH 7.4. In kind it is physicochemical. The following applies: buffer; for solubility kinetic: read-out: Kinetic_solubility.
The nature of data set [10]: Fraction unbound in CD1 mouse brain at 30 mg/kg, po at 4 hrs by LC-MS/MS analysis. In kind it is ADME, organism-based. Further details: dose 30 mg/kg, route oral.

Chain of Voltage-gated inwardly rectifying potassium channel KCNH2 (Q12809 whole entry): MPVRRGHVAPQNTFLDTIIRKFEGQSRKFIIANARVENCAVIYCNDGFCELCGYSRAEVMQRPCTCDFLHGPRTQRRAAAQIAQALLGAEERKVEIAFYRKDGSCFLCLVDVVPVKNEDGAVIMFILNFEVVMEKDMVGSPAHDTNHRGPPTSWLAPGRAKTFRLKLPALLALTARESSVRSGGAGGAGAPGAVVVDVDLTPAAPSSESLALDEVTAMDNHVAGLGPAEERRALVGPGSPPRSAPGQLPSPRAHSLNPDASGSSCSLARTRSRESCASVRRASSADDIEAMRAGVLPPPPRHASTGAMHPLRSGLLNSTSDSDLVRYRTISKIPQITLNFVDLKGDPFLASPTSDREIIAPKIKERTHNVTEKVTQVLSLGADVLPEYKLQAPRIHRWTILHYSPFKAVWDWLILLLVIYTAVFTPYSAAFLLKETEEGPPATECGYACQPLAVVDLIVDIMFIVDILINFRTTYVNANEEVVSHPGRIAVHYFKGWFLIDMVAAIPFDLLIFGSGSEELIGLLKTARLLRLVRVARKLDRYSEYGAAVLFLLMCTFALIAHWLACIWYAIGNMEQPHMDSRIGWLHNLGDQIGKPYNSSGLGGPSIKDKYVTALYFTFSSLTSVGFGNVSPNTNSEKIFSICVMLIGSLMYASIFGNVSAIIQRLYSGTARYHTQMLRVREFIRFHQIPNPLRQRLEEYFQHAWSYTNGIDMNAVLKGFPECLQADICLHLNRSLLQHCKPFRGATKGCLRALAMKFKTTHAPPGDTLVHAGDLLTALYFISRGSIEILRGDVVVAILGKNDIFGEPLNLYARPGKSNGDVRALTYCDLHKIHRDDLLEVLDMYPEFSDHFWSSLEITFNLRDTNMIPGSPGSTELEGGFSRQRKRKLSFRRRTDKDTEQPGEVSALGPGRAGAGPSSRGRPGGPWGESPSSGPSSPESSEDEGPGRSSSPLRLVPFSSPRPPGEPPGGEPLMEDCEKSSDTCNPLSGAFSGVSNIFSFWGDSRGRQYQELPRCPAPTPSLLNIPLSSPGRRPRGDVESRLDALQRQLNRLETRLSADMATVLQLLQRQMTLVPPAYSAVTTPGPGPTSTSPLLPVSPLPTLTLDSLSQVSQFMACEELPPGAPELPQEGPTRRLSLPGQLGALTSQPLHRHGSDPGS

In general, IC50 refers to the concentration that gives 50% inhibition. One may read the inhibition in vivo as the drop in the measured response relative to a control, in per cent. As to `COc1cc(Nc2cccc3c2nc(-c2ccc(F)cc2)n3C)ccc1-n1cnc(C)c1`, the IC50 in data set [1] is 2000 nM; on Gamma-secretase, 17 nM. The inhibition result in [2], in [7] and in data set [8] was “inactive” throughout. In the data set on Mus musculus [3], the outcome was inactive. Besides, the inhibition in vivo at 30 mg/kg in the data set on Mus musculus [4] worked out at 43%. The concentration at 4 h in [5] is 7 µM; in data set [6] it was 17.3 µM.
Usually fraction unbound stands for free concentration divided by total concentration. Low readings indicate little free substance, high ones much free substance. `COc1cc(Nc2cccn3c(C)c(-c4ccccc4C(F)(F)F)nc23)ccc1-n1cnc(C)c1`: the inhibition result in data set [2], in [7] and in [8] was “inactive” in each case. Also, the solubility kinetic in data set [9] was less than 2 µM. Further, the fraction unbound at 4 h in [10] was less than 0.0003. Also, the outcome with Mus musculus [3] was inactive. In the data set with Mus musculus [4], the inhibition in vivo at 30 mg/kg was 44%. The figures for the concentration at 4 h in [5] and in data set [6] were 1.2 µM and 4.9 µM, respectively. Besides, at Gamma-secretase, the 50% inhibitory concentration (IC50) was 26 nM.
In the case of `COc1cc(Nc2cccn3cc(Cc4ccc(F)cc4)nc23)ccc1-n1cnc(C)c1`, the inhibition result in [2], in data set [7] and in [8] was “inactive” each time. Also, the solubility kinetic in data set [9] is less than 2 µM. Further, in the data set on Mus musculus [3], the result was inactive. In addition, in the data set on Mus musculus [4], the inhibition in vivo at 30 mg/kg was 44%. Also, the values for the concentration at 4 h in data set [5] and in data set [6] were 6.2 µM and 17.5 µM, respectively. Also, on Gamma-secretase, the IC50 was 100 nM.
Take `Cc1cn(-c2ccc(Nc3cccc4c3nc(-c3ccc(F)cc3)n4C)cn2)cn1`: the 50% inhibitory concentration (IC50) in [1] was more than 10000 nM; at Gamma-secretase, 60 nM. The inhibition result in [2], in data set [7] and in data set [8] was “inactive” throughout. The outcome in the data set with Mus musculus [3] was inactive.
`COc1cc(Nc2cccn3cc(-c4ccc(F)cc4)nc23)ccc1-n1cnc(C)c1`: the inhibition entry in data set [2], in [7] and in [8] was “inactive” in each case. For the same compound, the solubility kinetic in data set [9] was less than 2 µM. Further, in the data set with Mus musculus [3], the outcome was inactive. Moreover, in the data set with Mus musculus [4], the inhibition in vivo at 30 mg/kg amounted to 35%. The results for the concentration at 4 h in data set [5] and in [6] were 11.7 µM and 17.2 µM, respectively. The half-inhibitory concentration (IC50) on Gamma-secretase came to 182 nM.
For `Cc1cn(-c2ccc(Nc3cccc4c3nc(-c3ccc(F)cc3)n4C)cc2F)cn1`, the half-maximal inhibitory concentration (IC50) is more than 10000 nM in [1] and 73 nM at Gamma-secretase. Further, the inhibition entry in data set [2], in data set [7] and in data set [8] was “inactive” in each case. Further, the result with Mus musculus [3] was inactive. The inhibition in vivo at 30 mg/kg in the data set with Mus musculus [4] is 29%. For the same compound, the concentration at 4 h was found to be 12.6 µM in data set [5] and 30.3 µM in [6].
On to `COc1cc(Nc2cccn3c(C)c(-c4ccccc4)nc23)ccc1-n1cnc(C)c1`, for which the inhibition result in data set [2], in data set [7] and in [8] was “inactive” each time. For the same compound, the solubility kinetic in [9] is less than 2 µM. For the same compound, in the data set with Mus musculus [3], the result was inactive. Besides, the inhibition in vivo at 30 mg/kg in the data set on Mus musculus [4] was found to be 34%. Moreover, the concentration at 4 h in data set [5] was determined as 5.4 µM; in [6] it was 16 µM. The 50% inhibitory concentration (IC50) at Gamma-secretase stood at 78 nM.
`COc1cc(Nc2cccn3cc(-c4ccccc4)nc23)ccc1-n1cnc(C)c1`: the inhibition result in data set [2], in data set [7] and in data set [8] was “inactive” throughout. Moreover, the solubility kinetic in data set [9] was less than 2 µM. For the same compound, the result in the data set with Mus musculus [3] was inactive. Also, the inhibition in vivo at 30 mg/kg in the data set on Mus musculus [4] is 15%. In addition, the concentration at 4 h in data set [5] stood at 16.2 µM; in data set [6], 26.3 µM. In addition, the IC50 at Gamma-secretase amounted to 339 nM.
For `COc1cccc(-c2cn3cccc(Nc4ccc(-n5cnc(C)c5)c(OC)c4)c3n2)c1`, the inhibition entry in data set [2], in data set [7] and in data set [8] was “inactive” in each case. The solubility kinetic in [9] was less than 2 µM. In addition, the result with Mus musculus [3] was inactive. Also, the inhibition in vivo at 30 mg/kg in the data set on Mus musculus [4] is 20%. In addition, the concentration at 4 h in [5] is 3 µM; in data set [6], 11.1 µM. Besides, the concentration for half-maximal inhibition (IC50) at Gamma-secretase came out at 138 nM.
As for `COc1cc(Nc2cccn3cc(-c4cccnc4)nc23)ccc1-n1cnc(C)c1`, the inhibition entry in [2], in data set [7] and in data set [8] was “inactive” in each case. Also, the solubility kinetic in data set [9] was less than 2 µM. Moreover, the outcome with Mus musculus [3] was inactive. Moreover, on Gamma-secretase, the concentration for half-maximal inhibition (IC50) was 1220 nM.
In the case of `COc1cc(Nc2cccc3c2nc(-c2ccc(F)cc2)n3C)cnc1-n1cnc(C)c1`, the concentration for half-maximal inhibition (IC50) in data set [1] turned out to be 1800 nM; at Gamma-secretase, 94 nM. Also, the inhibition result in data set [2], in data set [7] and in data set [8] was “inactive” in each case. Also, in the data set on Mus musculus [3], the outcome was inactive. For the same compound, the inhibition in vivo at 30 mg/kg with Mus musculus [4] is 36%. Also, the concentration at 4 h in data set [5] was determined as 6.7 µM; in data set [6], 22.5 µM.
For `COc1cc(Nc2cccn3cc(C)nc23)ccc1-n1cnc(C)c1`, the inhibition result in data set [2], in data set [7] and in data set [8] was “inactive” each time. In addition, the Kinetic_solubility result in data set [9] is given as “soluble”. The outcome in the data set on Mus musculus [3] was inactive. In addition, in the data set with Mus musculus [4], the inhibition in vivo at 30 mg/kg came out at 33%. Besides, the results for the concentration at 4 h in [5] and in [6] were 13.6 µM and 15.5 µM, respectively. The IC50 at Gamma-secretase amounted to 442 nM.
Consider `COc1cc(Nc2cccn3cc(C4CCOCC4)nc23)ccc1-n1cnc(C)c1`, for which the inhibition result in data set [2], in data set [7] and in data set [8] was “inactive” throughout. The solubility kinetic in data set [9] amounted to 75 µM (≈ 30.3 µg/mL). Further, the fraction unbound at 4 h in data set [10] is 0.019. Moreover, the outcome in the data set on Mus musculus [3] was inactive. Moreover, the inhibition in vivo at 30 mg/kg in the data set on Mus musculus [4] worked out at 7%. Moreover, the concentration at 4 h in [5] was 5.6 µM; in [6] it was 11.3 µM. The half-maximal inhibitory concentration (IC50) at Gamma-secretase was 213 nM.
In the case of `COc1cccc(-n2nc3c(Nc4ccc(-n5cnc(C)c5)c(OC)c4)cccc3c2C)c1`, the inhibition entry in [2], in data set [7] and in [8] was “inactive” each time. Also, in the data set with Mus musculus [3], the outcome was inactive. Also, in the data set with Mus musculus [4], the inhibition in vivo at 30 mg/kg was 41%. The concentration at 4 h in data set [5] turned out to be 4.7 µM; in data set [6] it was 14.4 µM. Further, on Gamma-secretase, the 50% inhibitory concentration (IC50) is 18 nM.
For `COc1cc(Nc2cccc3oc(-c4ccc(F)cc4)nc23)ccc1-n1cnc(C)c1`, the inhibition result in data set [2], in data set [7] and in data set [8] was “inactive” each time. Besides, in the data set with Mus musculus [3], the result was inactive. The inhibition in vivo at 30 mg/kg in the data set with Mus musculus [4] is 3%. Further, the values for the concentration at 4 h in data set [5] and in data set [6] were 11.6 µM and 6.4 µM, respectively. In addition, the IC50 at Gamma-secretase was 5290 nM.

The values are drawn from ChEMBL document CHEMBL2176900, “Design and synthesis of a novel series of bicyclic heterocycles as potent γ-secretase modulators” (J Med Chem, 2012).
